Values after ≈ are worked out from the molar mass of the structure shown. Active and inactive are the calls of the source. No cut-off for these calls is given here.
Tests used:
Bacillus cereus [1] = experiment: Antimicrobial activity against Bacillus cereus at 10 ug/disk after 24 hrs by disk diffusion assay; format: functional
Outline: (§1)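 Disc diffusion on 4 mm filter discs. Bacteria are grown overnight in LB at 28 C, then adjusted in saline to 1.0 × 10^5 cfu/ml. The suspension is mixed into top agar over peptone agar plates. Plates are incubated 24 h at 28 C, and growth-inhibition zone diameter is measured. Streptomycin and ampicillin controls are applied from a 1 mg/ml stock. Tests are done in duplicate.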

Micrococcus flavus [2] = experiment: Antimicrobial activity against Micrococcus flavus at 10 ug/disk after 24 hrs by disk diffusion assay; format: functional; outline: as §1
Staphylococcus aureus [3] = experiment: Antimicrobial activity against Staphylococcus aureus at 10 ug/disk after 24 hrs by disk diffusion assay; format: functional; outline: as §1
Escherichia coli [4] = experiment: Antimicrobial activity against Escherichia coli at 10 ug/disk after 24 hrs by disk diffusion assay; format: functional; outline: as §1
Pseudomonas aeruginosa [5] = experiment: Antimicrobial activity against Pseudomonas aeruginosa at 10 ug/disk after 24 hrs by disk diffusion assay; format: functional; outline: as §1
Enterobacter cloacae [6] = experiment: Antimicrobial activity against Enterobacter cloacae at 10 ug/disk after 24 hrs by disk diffusion assay; format: functional; outline: as §1
Salmonella typhimurium [7] = experiment: Antimicrobial activity against Salmonella Typhimurium at 10 ug/disk after 24 hrs by disk diffusion assay; format: functional, organism-based; details: Salmonella enterica subsp. enterica serovar Typhimurium; outline: as §1
Listeria monocytogenes [8] = experiment: Antimicrobial activity against Listeria monocytogenes at 10 ug/disk after 24 hrs by disk diffusion assay; format: functional; outline: as §1
Bacillus cereus [9] = experiment: Antimicrobial activity against Bacillus cereus at 1 umol/disk after 24 hrs by disk diffusion assay; format: functional; outline: as §1
Micrococcus flavus [10] = experiment: Antimicrobial activity against Micrococcus flavus at 1 umol/disk after 24 hrs by disk diffusion assay; format: functional; outline: as §1
Staphylococcus aureus [11] = experiment: Antimicrobial activity against Staphylococcus aureus at 1 umol/disk after 24 hrs by disk diffusion assay; format: functional; outline: as §1
Escherichia coli [12] = experiment: Antimicrobial activity against Escherichia coli at 1 umol/disk after 24 hrs by disk diffusion assay; format: functional; outline: as §1
Pseudomonas aeruginosa [13] = experiment: Antimicrobial activity against Pseudomonas aeruginosa at 1 umol/disk after 24 hrs by disk diffusion assay; format: functional; outline: as §1
Enterobacter cloacae [14] = experiment: Antimicrobial activity against Enterobacter cloacae at 1 umol/disk after 24 hrs by disk diffusion assay; format: functional; outline: as §1
Salmonella typhimurium [15] = experiment: Antimicrobial activity against Salmonella Typhimurium at 1 umol/disk after 24 hrs by disk diffusion assay; format: functional, organism-based; details: Salmonella enterica subsp. enterica serovar Typhimurium; outline: as §1
Listeria monocytogenes [16] = experiment: Antimicrobial activity against Listeria monocytogenes at 1 umol/disk after 24 hrs by disk diffusion assay; format: functional; outline: as §1
Bacillus cereus [17] = experiment: Antimicrobial activity against Bacillus cereus at 1 umol/spot after 18 hrs by TLC-bioautographic method; format: functional
Outline: (§2)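 TLC bioautography. Samples are spotted on silica gel TLC plates, then sprayed with bacteria (1.0 × 10^5 cfu/ml) in tryptic soy broth. Plates are incubated 18 h at 37 C and sprayed with 3% aqueous p-iodonitrotetrazolium violet. After a further 3 h, growth is stopped with 70% EtOH. White zones on a pink background are scored as inhibition-zone diameter with standard errors.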

Micrococcus flavus [18] = experiment: Antimicrobial activity against Micrococcus flavus at 1 umol/spot after 18 hrs by TLC-bioautographic method; format: functional; outline: as §2
Staphylococcus aureus [19] = experiment: Antimicrobial activity against Staphylococcus aureus at 1 umol/spot after 18 hrs by TLC-bioautographic method; format: functional; outline: as §2
Escherichia coli [20] = experiment: Antimicrobial activity against Escherichia coli at 1 umol/spot after 18 hrs by TLC-bioautographic method; format: functional; outline: as §2
Pseudomonas aeruginosa [21] = experiment: Antimicrobial activity against Pseudomonas aeruginosa at 1 umol/spot after 18 hrs by TLC-bioautographic method; format: functional; outline: as §2
Enterobacter cloacae [22] = experiment: Antimicrobial activity against Enterobacter cloacae at 1 umol/spot after 18 hrs by TLC-bioautographic method; format: functional; outline: as §2
Salmonella typhimurium [23] = experiment: Antimicrobial activity against Salmonella Typhimurium at 1 umol/spot after 18 hrs by TLC-bioautographic method; format: functional, Salmonella enterica subsp. enterica serovar Typhimurium; outline: as §2
Listeria monocytogenes [24] = experiment: Antimicrobial activity against Listeria monocytogenes at 1 umol/spot after 18 hrs by TLC-bioautographic method; format: functional; outline: as §2
Bacillus cereus [25] = experiment: Antimicrobial activity against Bacillus cereus after 24 hrs by microdilution technique; format: functional
Outline: (§3)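 Broth microdilution in LB medium. Inoculum is 1.0 × 10^4 cfu per well, from a saline-adjusted suspension of 1.0 × 10^5 cfu/ml. Compounds are dissolved in DMSO. Incubated 24 h at 28 C. MIC is the lowest concentration with no visible growth under a binocular microscope. MBC is read by subculture into fresh broth for 72 h, with no growth taken as 99.5% kill. OD is read at 655 nm.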

Micrococcus flavus [26] = experiment: Antimicrobial activity against Micrococcus flavus after 24 hrs by microdilution technique; format: functional; outline: as §3
Staphylococcus aureus [27] = experiment: Antimicrobial activity against Staphylococcus aureus after 24 hrs by microdilution technique; format: functional; outline: as §3
Escherichia coli [28] = experiment: Antimicrobial activity against Escherichia coli after 24 hrs by microdilution technique; format: functional; outline: as §3
Pseudomonas aeruginosa [29] = experiment: Antimicrobial activity against Pseudomonas aeruginosa after 24 hrs by microdilution technique; format: functional; outline: as §3
Enterobacter cloacae [30] = experiment: Antimicrobial activity against Enterobacter cloacae after 24 hrs by microdilution technique; format: functional; outline: as §3
Salmonella typhimurium [31] = experiment: Antimicrobial activity against Salmonella Typhimurium after 24 hrs by microdilution technique; format: functional, Salmonella enterica subsp. enterica serovar Typhimurium; details: Salmonella enterica; outline: as §3
Listeria monocytogenes [32] = experiment: Antimicrobial activity against Listeria monocytogenes after 24 hrs by microdilution technique; format: functional; outline: as §3

SMILES | inhibition zone (IZ) (Bacillus cereus [1]) | inhibition zone (IZ) (Staphylococcus aureus [3]) | inhibition zone (IZ) (Pseudomonas aeruginosa [5]) | inhibition zone (IZ) (Enterobacter cloacae [6]) | inhibition zone (IZ) (Salmonella typhimurium [7]) | inhibition zone (IZ) (Bacillus cereus [9]) | inhibition zone (IZ) (Micrococcus flavus [10]) | inhibition zone (IZ) (Staphylococcus aureus [11]) | inhibition zone (IZ) (Escherichia coli [12]) | inhibition zone (IZ) (Pseudomonas aeruginosa [13]) | inhibition zone (IZ) (Enterobacter cloacae [14]) | inhibition zone (IZ) (Salmonella typhimurium [15]) | inhibition zone (IZ) (Bacillus cereus [17]) | inhibition zone (IZ) (Micrococcus flavus [18]) [millimeter] | inhibition zone (IZ) (Staphylococcus aureus [19]) | inhibition zone (IZ) (Escherichia coli [20]) | inhibition zone (IZ) (Pseudomonas aeruginosa [21]) | inhibition zone (IZ) (Enterobacter cloacae [22]) [millimeter] | inhibition zone (IZ) (Salmonella typhimurium [23]) [millimeter] | inhibition zone (IZ) (Listeria monocytogenes [24]) [millimeter] | further results
O=C(/C=C/c1ccc(Cl)cc1)c1ccc(Nc2nc(Nc3ccccc3)nc(Nc3ccccc3)n2)cc1 | inactive | inactive | inactive | inactive | inactive | inactive | inactive | inactive | inactive | inactive | inactive | inactive | inactive | 0.07 | inactive | inactive | inactive | 0.08 | 0.09 | 0.07 | inhibition zone (IZ) (Micrococcus flavus [2]): inactive; inhibition zone (IZ) (Escherichia coli [4]): inactive; inhibition zone (IZ) (Listeria monocytogenes [8]): inactive; inhibition zone (IZ) (Listeria monocytogenes [16]): inactive; MBC (Bacillus cereus [25]): 386 µM (≈ 200 µg/mL); MIC (Bacillus cereus [25]): 193 µM (≈ 100 µg/mL); MBC (Micrococcus flavus [26]): 386 µM (≈ 200 µg/mL); MIC (Micrococcus flavus [26]): 193 µM (≈ 100 µg/mL); MBC (Staphylococcus aureus [27]): 772 µM (≈ 401 µg/mL); MIC (Staphylococcus aureus [27]): 386 µM (≈ 200 µg/mL); MBC (Escherichia coli [28]): 772 µM (≈ 401 µg/mL); MIC (Escherichia coli [28]): 772 µM (≈ 401 µg/mL); MBC (Pseudomonas aeruginosa [29]): 772 µM (≈ 401 µg/mL); MIC (Pseudomonas aeruginosa [29]): 386 µM (≈ 200 µg/mL); MBC (Enterobacter cloacae [30]): 386 µM (≈ 200 µg/mL); MIC (Enterobacter cloacae [30]): 193 µM (≈ 100 µg/mL); MBC (Salmonella typhimurium [31]): 772 µM (≈ 401 µg/mL); MIC (Salmonella typhimurium [31]): 386 µM (≈ 200 µg/mL); MBC (Listeria monocytogenes [32]): 772 µM (≈ 401 µg/mL); MIC (Listeria monocytogenes [32]): 386 µM (≈ 200 µg/mL)
COc1ccccc1-c1cc(-c2ccc(Nc3nc(Nc4ccccc4)nc(Nc4ccccc4)n3)cc2)nc(N)c1C#N | inactive | inactive | inactive | inactive | inactive | inactive | 0.06 millimeter | inactive | 0.04 millimeter | inactive | inactive | inactive | inactive | 0.06 | inactive | inactive | inactive | 0.08 | 0.07 | 0.09 | zone of inhibition at 10 µg/disc (Micrococcus flavus [2]; read-out: IZ): 10 mm; zone of inhibition at 10 µg/disc (Escherichia coli [4]; read-out: IZ): 7 mm; zone of inhibition at 10 µg/disc (Listeria monocytogenes [8]; read-out: IZ): 6 mm; MBC (Bacillus cereus [25]): 173 µM (≈ 99.9 µg/mL); MIC (Bacillus cereus [25]): 86.5 µM (≈ 50 µg/mL); MBC (Micrococcus flavus [26]): 173 µM (≈ 99.9 µg/mL); MIC (Micrococcus flavus [26]): 86.5 µM (≈ 50 µg/mL); MBC (Staphylococcus aureus [27]): 346 µM (≈ 200 µg/mL); MIC (Staphylococcus aureus [27]): 173 µM (≈ 99.9 µg/mL); MBC (Escherichia coli [28]): 346 µM (≈ 200 µg/mL); MIC (Escherichia coli [28]): 173 µM (≈ 99.9 µg/mL); MBC (Pseudomonas aeruginosa [29]): 692 µM (≈ 400 µg/mL); MIC (Pseudomonas aeruginosa [29]): 346 µM (≈ 200 µg/mL); MBC (Enterobacter cloacae [30]): 346 µM (≈ 200 µg/mL); MIC (Enterobacter cloacae [30]): 173 µM (≈ 99.9 µg/mL); MBC (Salmonella typhimurium [31]): 346 µM (≈ 200 µg/mL); MIC (Salmonella typhimurium [31]): 173 µM (≈ 99.9 µg/mL); MBC (Listeria monocytogenes [32]): 692 µM (≈ 400 µg/mL); MIC (Listeria monocytogenes [32]): 346 µM (≈ 200 µg/mL)
